According to ChEMBL document CHEMBL1154383, “Novel biphenylcarboxylic acid peroxisome proliferator-activated receptor (PPAR) delta selective antagonists” (Bioorg Med Chem Lett, 2009):
The source made the active and inactive calls. No cut-off for these calls is given here.

How the values were obtained:
[1] = target: T1, Peroxisome proliferator-activated receptor alpha (Homo sapiens, UniProt Q07869); assay: Agonist activity at PPARalpha receptor expressed in HEK293 cells co-transfected with GAL4 by transactivation assay; assay type: functional, cell-based
T1 sequence (Q07869 whole entry): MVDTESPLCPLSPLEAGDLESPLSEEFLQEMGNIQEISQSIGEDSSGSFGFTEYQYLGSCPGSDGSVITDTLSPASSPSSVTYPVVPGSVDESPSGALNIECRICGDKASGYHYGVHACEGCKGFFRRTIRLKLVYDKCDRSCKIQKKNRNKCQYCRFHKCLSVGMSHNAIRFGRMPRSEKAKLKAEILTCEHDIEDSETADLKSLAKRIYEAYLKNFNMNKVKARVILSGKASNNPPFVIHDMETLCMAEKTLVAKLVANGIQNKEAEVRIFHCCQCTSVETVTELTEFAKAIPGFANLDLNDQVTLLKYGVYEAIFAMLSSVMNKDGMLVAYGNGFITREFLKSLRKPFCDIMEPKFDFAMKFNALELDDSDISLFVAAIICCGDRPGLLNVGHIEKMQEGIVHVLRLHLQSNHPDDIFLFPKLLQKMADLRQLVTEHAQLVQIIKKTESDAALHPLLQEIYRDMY
Method in brief: (§1)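 GAL4-PPARα chimeric receptor transfected into HEK293 cells; cell-based transactivation (agonist mode). Output is EC50, plus % efficacy relative to the positive control fenofibric acid for PPARα.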

[2] = target: T2, Peroxisome proliferator-activated receptor alpha (Homo sapiens) (UniProt Q07869); assay: Agonist activity at PPARalpha receptor expressed in HEK293 cells co-transfected with GAL4 by transactivation assay relative to […]; assay type: functional, cell-based; method in brief: as §1
T2 sequence (whole entry): T1 sequence (Q07869 whole entry)

[3] = target: T3, Peroxisome proliferator-activated receptor delta (Homo sapiens, UniProt Q03181); assay: Agonist activity at PPARdelta receptor expressed in HEK293 cells co-transfected with GAL4 by transactivation assay; assay type: functional, cell-based
T3 sequence (Q03181 whole entry): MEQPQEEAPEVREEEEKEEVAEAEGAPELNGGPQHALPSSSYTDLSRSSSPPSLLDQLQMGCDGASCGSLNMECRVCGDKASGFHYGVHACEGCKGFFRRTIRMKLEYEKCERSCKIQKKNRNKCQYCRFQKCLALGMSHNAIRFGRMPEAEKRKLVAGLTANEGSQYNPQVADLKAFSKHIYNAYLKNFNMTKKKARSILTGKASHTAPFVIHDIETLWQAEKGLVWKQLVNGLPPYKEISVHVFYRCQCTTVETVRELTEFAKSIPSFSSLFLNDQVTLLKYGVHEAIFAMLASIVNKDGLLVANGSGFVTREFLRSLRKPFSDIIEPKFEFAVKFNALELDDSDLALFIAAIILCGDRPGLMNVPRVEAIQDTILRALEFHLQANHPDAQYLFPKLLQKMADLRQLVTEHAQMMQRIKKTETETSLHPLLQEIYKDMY

[4] = target: T4, Peroxisome proliferator-activated receptor gamma (Homo sapiens, UniProt P37231); assay: Agonist activity at PPARgamma receptor expressed in HEK293 cells co-transfected with GAL4 by transactivation assay
T4 sequence (P37231 whole entry): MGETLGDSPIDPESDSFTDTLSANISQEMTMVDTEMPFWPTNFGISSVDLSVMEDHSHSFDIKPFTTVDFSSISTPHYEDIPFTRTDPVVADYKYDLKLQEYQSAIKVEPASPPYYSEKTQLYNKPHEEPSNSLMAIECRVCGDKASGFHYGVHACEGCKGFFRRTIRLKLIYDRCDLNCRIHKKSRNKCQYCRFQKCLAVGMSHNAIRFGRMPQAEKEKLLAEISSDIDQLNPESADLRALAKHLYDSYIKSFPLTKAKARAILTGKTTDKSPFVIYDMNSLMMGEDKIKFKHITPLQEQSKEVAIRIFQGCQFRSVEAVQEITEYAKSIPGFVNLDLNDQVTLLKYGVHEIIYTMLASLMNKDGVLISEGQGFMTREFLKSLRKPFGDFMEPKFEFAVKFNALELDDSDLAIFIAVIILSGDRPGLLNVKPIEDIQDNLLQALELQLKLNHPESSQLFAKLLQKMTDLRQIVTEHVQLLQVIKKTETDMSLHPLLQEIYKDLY

[5] = target: T2, Peroxisome proliferator-activated receptor alpha (Homo sapiens); assay: (§2) Agonist activity at PPARalpha receptor expressed in HEK293 cells co-transfected with GAL4 at 1 uM by transactivation assay; assay type: functional, cell-based
[6] = target: T5, Peroxisome proliferator-activated receptor delta (Homo sapiens) (UniProt Q03181); assay: Agonist activity at PPARdelta receptor expressed in HEK293 cells co-transfected with GAL4 at 1 uM by transactivation assay; assay type: functional, cell-based
T5 sequence (whole entry): T3 sequence (Q03181 whole entry)

[7] = target: T6, Peroxisome proliferator-activated receptor gamma (Homo sapiens) (UniProt P37231); assay: Agonist activity at PPARgamma receptor expressed in HEK293 cells co-transfected with GAL4 at 10 uM by transactivation assay; assay type: functional, cell-based
T6 sequence (whole entry): T4 sequence (P37231 whole entry)

[8] = target: T2, Peroxisome proliferator-activated receptor alpha (Homo sapiens); assay: Agonist activity at PPARalpha receptor expressed in HEK293 cells co-transfected with GAL4 up to 10 uM by transactivation assay; assay type: functional, cell-based
Method in brief: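 HEK293 cells transfected with GAL4-PPAR chimeric receptors (PPARα, δ or γ) in a cell-based transactivation assay. Results given as EC50 and % efficacy relative to a subtype positive control: fenofibric acid for PPARα, GW501516 for PPARδ, ciglitazone for PPARγ.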

[9] = target: T5, Peroxisome proliferator-activated receptor delta (Homo sapiens); assay: Agonist activity at PPARdelta receptor expressed in HEK293 cells co-transfected with GAL4 at 10 uM by transactivation assay; assay type: functional, cell-based
[10] = target: Peroxisome proliferator-activated receptor delta (Homo sapiens) (UniProt Q03181); assay: Antagonist activity at PPARdelta co-transfected with GAL4-PPAR fusion protein assessed as inhibition of GW501516-induced response by luciferase reporter gene assay
[11] = target: T1, Peroxisome proliferator-activated receptor alpha; assay: as §2; assay type: functional, cell-based
[12] = target: T3, Peroxisome proliferator-activated receptor delta; assay: Antagonist activity at PPARdelta co-transfected with GAL4-PPAR fusion protein assessed as inhibition of GW-501516-induced response by luciferase reporter gene assay; assay type: functional
[13] = target: T2, Peroxisome proliferator-activated receptor alpha (Homo sapiens); assay: Antagonist activity at PPARalpha co-transfected with GAL4-PPAR fusion protein assessed as inhibition of TIPP703-induced response up to 10 uM by luciferase reporter gene assay; assay type: functional
Method in brief: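 Antagonist mode in the GAL4-PPAR chimera system. Cells were stimulated with the agonist TIPP-703, with or without three added test concentrations. Inhibition of the agonist-elicited reporter signal was assessed for dose dependence.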

[14] = target: T6, Peroxisome proliferator-activated receptor gamma (Homo sapiens); assay: Antagonist activity at PPARgamma co-transfected with GAL4-PPAR fusion protein assessed as inhibition of TIPP703-induced response up to 10 uM by luciferase reporter gene assay; assay type: functional
Method in brief: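 Cells expressing GAL4-PPARα or GAL4-PPARγ chimeras were stimulated with the agonist TIPP-703, with or without co-treatment at 0.1, 1 or 10 µM. Antagonism was read as dose-dependent reduction of the induced transactivation signal.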

[15] = target: T4, Peroxisome proliferator-activated receptor gamma

| SMILES | EC50 [1] | Efficacy [2] | EC50 [3] | Activity [5] | Activity [7] | Activity [8] | further results |
| --- | --- | --- | --- | --- | --- | --- | --- |
| CCCCOc1ccc(-c2ccc(C(=O)O)c(C)c2)cc1CNC(=O)c1ccc(C(F)(F)F)cc1F | 3000 nM | 100% | 45 nM | – | – | – | – |
| CCCCOc1ccc(C[C@H](CC)C(=O)O)cc1CNC(=O)c1ccc(C(F)(F)F)cc1F | 240 nM | – | 0.72 nM | – | – | – | EC50 [4]: 1400 nM |
| CCCCOc1ccc(-c2ccc(C)c(C(=O)O)c2)cc1CNC(=O)c1ccc(C(F)(F)F)cc1F | 120 nM | 100% | 14 nM | – | – | – | – |
| CCCCOc1ccc(-c2ccc(C(=O)O)o2)cc1CNC(=O)c1ccc(C(F)(F)F)cc1F | – | – | – | inactive | inactive | inactive | Activity [6]: inactive; Activity [9]: inactive; Activity [10]: inactive |
| CCCCOc1ccc(-c2ccccc2C(=O)O)cc1CNC(=O)c1ccc(C(F)(F)F)cc1F | – | – | – | inactive | inactive | inactive | Activity [6]: inactive; Activity [10]: inactive |
| CCCCOc1ccc(-c2ccc(C(=O)O)cc2)cc1CNC(=O)c1ccc(C(F)(F)F)cc1F | – | – | 170 nM | – | inactive | inactive | EC50 [11]: Not Active; IC50 [12]: 68 nM; Activity [13]: inactive; Activity [14]: inactive |
| CCCCOc1ccc(-c2ccc(C(=O)O)cn2)cc1CNC(=O)c1ccc(C(F)(F)F)cc1F | – | – | – | inactive | inactive | inactive | Activity [6]: inactive; Activity [9]: inactive; Activity [10]: inactive |
| CCCCOc1ccc(-c2cccc(C(=O)O)c2C)cc1CNC(=O)c1ccc(C(F)(F)F)cc1F | 130 nM | 100% | 1.6 nM | – | – | – | – |
| CCCCOc1ccc(-c2ccc(C(=O)O)cc2C)cc1CNC(=O)c1ccc(C(F)(F)F)cc1F | – | – | – | inactive | – | – | IC50 [15]: 10 nM |
| CCCCOc1ccc(-c2cc(C(=O)O)ccc2C)cc1CNC(=O)c1ccc(C(F)(F)F)cc1F | 570 nM | 100% | 4.9 nM | – | – | – | – |
| CCCCOc1ccc(-c2ccc(C(=O)O)cc2F)cc1CNC(=O)c1ccc(C(F)(F)F)cc1F | – | – | 53 nM | inactive | – | – | – |
| CCCCOc1ccc(-c2ccc(C(=O)O)nc2)cc1CNC(=O)c1ccc(C(F)(F)F)cc1F | – | – | 400 nM | inactive | – | – | – |
| CCCCOc1ccc(-c2cccc(C(=O)O)c2)cc1CNC(=O)c1ccc(C(F)(F)F)cc1F | 790 nM | 100% | 29 nM | – | – | – | – |
